The source made the active and inactive calls. The rule behind the calls is not given here.

Experiment [1] can be described thus: Displacement of [3H]YM09151-2 from D2R (long isoform) dimer in lamb striatum membrane high affinity macroscopic equilibrium dissociation constant by scintillation counting. The format is cell membranes, Ovis aries. The gist of the method: (§1)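 Lamb striatal membranes (0.3-0.5 mg protein/mL) were incubated 2 h at 25 °C in 50 mM Tris-HCl pH 7.4 with 10 mM MgCl2 and 2 U/mL ADA. Radioligand was 2.1 nM [3H]ZM241385 (A2AR) or 0.9 nM [3H]YM09151-2 (D2R), against 11 competitor concentrations from 0.1 nM to 50 μM in triplicate. Nonspecific binding used 50 μM unlabeled radioligand. After GF/C filtration, counts were fitted to a two-state dimer model for KDB1 and KDB2; three experiments.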
Background: Loss of bound radioactivity is the signal in a displacement assay; it reports binding, not function.

Experiment [2] concerns the target Adenosine A2A receptor (Homo sapiens) (UniProt P29274). Briefly: Displacement of [3H]ZM241385 from human A2aR/D2R (long isoform) heteromer expressed in mouse Ltk cells by scintillation counting. The class given is cell-based. The gist of the method:
(§2)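 Mouse Ltk fibroblasts were transiently transfected with human A2AR, human D2R (long isoform) or both, and membranes were prepared 48 h later. Membranes were incubated 2 h at 25 °C in 50 mM Tris-HCl pH 7.4 with 10 mM MgCl2 and 2 U/mL ADA, plus 2.1 nM [3H]ZM241385 or 1.9 nM [3H]YM09151-2 and 1 μM test compound. Bound ligand was counted after filtration and expressed as % of specific binding without displacer; three independent experiments.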
Target sequence in this assay (P29274 whole entry, canonical isoform): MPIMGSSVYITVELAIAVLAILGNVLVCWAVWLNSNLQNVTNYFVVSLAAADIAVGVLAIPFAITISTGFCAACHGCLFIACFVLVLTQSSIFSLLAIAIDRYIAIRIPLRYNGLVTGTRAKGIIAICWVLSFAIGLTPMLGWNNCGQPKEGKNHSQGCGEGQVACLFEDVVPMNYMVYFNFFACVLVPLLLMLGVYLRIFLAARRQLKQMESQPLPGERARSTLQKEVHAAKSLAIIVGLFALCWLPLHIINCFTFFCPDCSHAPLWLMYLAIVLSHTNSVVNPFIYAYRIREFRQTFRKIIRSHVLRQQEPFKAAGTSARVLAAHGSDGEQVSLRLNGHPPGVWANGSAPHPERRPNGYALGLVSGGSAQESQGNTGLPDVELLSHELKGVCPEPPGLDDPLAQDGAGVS

Experiment [3] has as its system Dopamine D2 receptor (Homo sapiens). Briefly: Displacement of [3H]YM09151-2 from human A2aR/D2R (long isoform) heteromer expressed in mouse Ltk cells by scintillation counting.
Experiment [4] deals with Adenosine A2A receptor (Homo sapiens) (UniProt P29274). Briefly: Displacement of [3H]ZM241385 from human A2aR/D2R (long isoform) coexpressed in mouse Ltk cells by scintillation counting. The class given is cell-based. The gist of the method:
as §2
Target sequence in this assay (P29274 whole entry, canonical isoform): as above

A short description of experiment [5]: Displacement of [3H]YM09151-2 from D2R (long isoform) dimer in lamb striatum membrane low affinity macroscopic equilibrium dissociation constant by scintillation counting. The format is cell membranes, Ovis aries. The essentials: as §1
The nature of experiment [6]: Displacement of [3H]ZM241385 from A2aR dimer in lamb striatum membrane assessed as high affinity macroscopic equilibrium dissociation constant by scintillation counting. The format is cell membranes, Ovis aries. The gist of the method:
as §1

The target in experiment [7] is D(2) dopamine receptor (Homo sapiens) (UniProt P14416). The experiment can be described thus: Displacement of [3H]YM09151-2 from human D2R expressed in mouse Ltk cells by scintillation counting relative to control. The class given is cell-based. The essentials:
as §2

Experiment [8] addresses Adenosine A2A receptor (Homo sapiens) (UniProt P29274). The experiment can be described thus: Displacement of [3H]ZM241385 from human A2aR expressed in mouse Ltk cells at 1 uM by scintillation counting relative to control. The format is cell-based. The essentials: as §2
Target sequence in this assay (P29274 whole entry, canonical isoform): as above
Experiment [9] shares this target. The experiment can be described thus: Displacement of [3H]ZM241385 from human A2AR expressed in mouse Ltk cells at 1 uM by scintillation counting relative to control.
Target sequence in this assay (P29274 whole entry, looked up, canonical isoform): as the sequence (P29274 whole entry, canonical isoform) above
Experiment [10] has the same target. The experiment can be described thus: Displacement of [3H]ZM241385 from human A2aR expressed in mouse Ltk cells by scintillation counting relative to control. The class given is cell-based. The essentials: as §2
Target sequence in this assay (P29274 whole entry, canonical isoform): as above

Sequence of D(2) dopamine receptor (Homo sapiens) (P14416 whole entry): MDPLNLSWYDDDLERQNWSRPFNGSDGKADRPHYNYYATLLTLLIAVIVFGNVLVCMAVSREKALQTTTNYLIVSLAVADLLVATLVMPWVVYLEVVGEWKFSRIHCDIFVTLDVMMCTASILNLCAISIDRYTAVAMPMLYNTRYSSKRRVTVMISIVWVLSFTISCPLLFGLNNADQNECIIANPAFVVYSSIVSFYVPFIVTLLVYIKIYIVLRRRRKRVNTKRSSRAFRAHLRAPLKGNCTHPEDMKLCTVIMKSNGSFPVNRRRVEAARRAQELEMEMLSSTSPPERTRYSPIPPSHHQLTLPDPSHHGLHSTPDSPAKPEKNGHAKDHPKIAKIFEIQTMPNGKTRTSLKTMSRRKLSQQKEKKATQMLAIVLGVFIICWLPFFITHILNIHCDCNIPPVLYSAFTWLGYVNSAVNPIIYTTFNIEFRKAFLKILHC

As a reminder, the Ki is a measure of affinity in units of concentration, obtained from inhibition or displacement. For the molecule `CCCN(CCc1ccc(NC(=O)CCC(N)C(=O)NCCCCC(NC(=O)CCC(=O)NCCOCCOCCNC(=O)CCC(=O)NCCOCCOCCNC(=O)C(CCCCNC(=O)C(N)CCCCNC(=O)COc2ccc(-c3nc4c([nH]3)c(=O)n(CCC)c(=O)n4CCC)cc2)NC(C)=O)C(N)=O)cc1)C1CCc2c(O)cccc2C1` (stereo not given), the Ki in [1] is 1.1 nM; in [5], 1400 nM; in [6] it was 80 nM. In addition, the result in experiment [2], in [3] and in experiment [4] was Active.

For the molecule `CCCn1c(=O)c2[nH]c(-c3ccc(OCC(=O)NCCCCC(N)C(=O)NCCCCC(NC(C)=O)C(=O)NCCOCCOCCNC(=O)CCC(=O)NC(CCCCNC(C)=O)C(N)=O)cc3)nc2n(CCC)c1=O` (stereo not given), in experiment [7], the outcome was inactive. The outcome in experiment [8] and in experiment [9] was Active. In addition, in experiment [6], the Ki came out at 246 nM.

As for `CCCN(CCc1ccc(NC(=O)CCC(N)C(=O)NCCCCC(NC(=O)CCC(=O)NCCOCCOCCNC(=O)CCC(=O)NCCOCCOCCNC(=O)CCC(=O)NCCOCCOCCNC(=O)CCC(=O)NCCOCCOCCNC(=O)CCC(=O)NCCOCCOCCNC(=O)C(CCCCNC(C)=O)NC(C)=O)C(N)=O)cc1)C1CCc2c(O)cccc2C1` (stereo not given), in experiment [3], the result was Active.

As for `CCCN(CCc1ccc(NC(=O)CCC(N)C(=O)NCCCCC(NC(=O)C(CCCCNC(=O)C(N)CCCCNC(=O)COc2ccc(-c3nc4c([nH]3)c(=O)n(CCC)c(=O)n4CCC)cc2)NC(C)=O)C(N)=O)cc1)C1CCc2c(O)cccc2C1` (stereo not given), the Ki in [1] is 1 nM; in experiment [5], 9000 nM; in experiment [6], 55 nM. For the same molecule, the outcome in experiment [2], in [3] and in [4] was Active.

Turning to `CCCN(CCc1ccc(NC(=O)CCC(N)C(=O)NCCCCC(NC(=O)CCC(=O)NCCOCCOCCNC(=O)CCC(=O)NCCOCCOCCNC(=O)CCC(=O)NCCOCCOCCNC(=O)C(CCCCNC(C)=O)NC(C)=O)C(N)=O)cc1)C1CCc2c(O)cccc2C1` (stereo not given), the outcome in [7] and in experiment [10] was inactive. The results for the inhibitory constant (Ki) in [1] and in experiment [5] were 13 nM and 9000 nM, respectively. Besides, the outcome in [8], in [3] and in experiment [9] was Active.

Consider `CCCN(CCc1ccc(NC(=O)CCC(N)C(=O)NCCCCC(NC(=O)CCC(=O)NCCOCCOCCNC(=O)CCC(=O)NCCOCCOCCNC(=O)C(CCCCNC(C)=O)NC(C)=O)C(N)=O)cc1)C1CCc2c(O)cccc2C1` (stereo not given), for which the Ki in [1] was found to be 11 nM; in [5] it was 12000 nM. In [3], the result was Active.

In the case of `CCCN(CCc1ccc(NC(=O)CCC(N)C(=O)NCCCCC(NC(=O)CCC(=O)NCCOCCOCCNC(=O)CCC(=O)NCCOCCOCCNC(=O)CCC(=O)NCCOCCOCCNC(=O)CCC(=O)NCCOCCOCCNC(=O)CCC(=O)NCCOCCOCCNC(=O)CCC(=O)NCCOCCOCCNC(=O)C(CCCCNC(C)=O)NC(C)=O)C(N)=O)cc1)C1CCc2c(O)cccc2C1` (stereo not given), in [3], the outcome was Active.

Turning to `CCCn1c(=O)c2[nH]c(-c3ccc(OCC(=O)NCCCCC(N)C(=O)NCCCCC(NC(C)=O)C(=O)NC(CCCCNC(C)=O)C(N)=O)cc3)nc2n(CCC)c1=O` (stereo not given), in experiment [2], the Activity turned out to be 58%. Further, the inhibitory constant (Ki) in [6] was 160 nM.

For `CCCn1c(=O)c2[nH]c(-c3ccc(OCC(=O)NCCCCC(N)C(=O)NCCCCC(NC(C)=O)C(=O)NCCOCCOCCNC(=O)CCC(=O)NCCOCCOCCNC(=O)CCC(=O)NC(CCCCNC(C)=O)C(N)=O)cc3)nc2n(CCC)c1=O` (stereo not given), the Ki in experiment [6] was determined as 268 nM.

In the case of `CCCN(CCc1ccc(NC(=O)CCC(N)C(=O)NCCCCC(NC(=O)CCC(=O)NCCOCCOCCNC(=O)CCC(=O)NCCOCCOCCNC(=O)CCC(=O)NCCOCCOCCNC(=O)CCC(=O)NCCOCCOCCNC(=O)CCC(=O)NCCOCCOCCNC(=O)CCC(=O)NCCOCCOCCNC(=O)CCC(=O)NCCOCCOCCNC(=O)C(CCCCNC(C)=O)NC(C)=O)C(N)=O)cc1)C1CCc2c(O)cccc2C1` (stereo not given), in [3], the outcome was Active.

`CCCN(CCc1ccc(NC(=O)CCC(N)C(=O)NCCCCC(NC(=O)CCC(=O)NCCOCCOCCNC(=O)C(CCCCNC(C)=O)NC(C)=O)C(N)=O)cc1)C1CCc2c(O)cccc2C1` (stereo not given): the result in experiment [7] and in experiment [10] was inactive. Besides, the values for the Ki in experiment [1] and in experiment [5] were 11 nM and 15000 nM, respectively. Also, the result in [8], in [3] and in [9] was Active.

For `CCCN(CCc1ccc(NC(=O)CCC(N)C(=O)NCCCCC(NC(=O)CCC(=O)NCCOCCOCCNC(=O)CCC(=O)NCCOCCOCCNC(=O)CCC(=O)NCCOCCOCCNC(=O)CCC(=O)NCCOCCOCCNC(=O)C(CCCCNC(=O)C(N)CCCCNC(=O)COc2ccc(-c3nc4c([nH]3)c(=O)n(CCC)c(=O)n4CCC)cc2)NC(C)=O)C(N)=O)cc1)C1CCc2c(O)cccc2C1` (stereo not given), the outcome in experiment [2], in experiment [3] and in experiment [4] was Active.

As to `CCCN(CCc1ccc(NC(=O)CCC(N)C(=O)NCCCCC(NC(=O)CCC(=O)NCCOCCOCCNC(=O)CCC(=O)NCCOCCOCCNC(=O)CCC(=O)NCCOCCOCCNC(=O)CCC(=O)NCCOCCOCCNC(=O)CCC(=O)NCCOCCOCCNC(=O)CCC(=O)NCCOCCOCCNC(=O)CCC(=O)NCCOCCOCCNC(=O)C(CCCCNC(=O)C(N)CCCCNC(=O)COc2ccc(-c3nc4c([nH]3)c(=O)n(CCC)c(=O)n4CCC)cc2)NC(C)=O)C(N)=O)cc1)C1CCc2c(O)cccc2C1` (stereo not given), the result in experiment [7] was inactive. Moreover, the outcome in experiment [2], in experiment [3] and in [4] was Active.

On to `CCCN(CCc1ccc(NC(=O)CCC(N)C(=O)NCCCCC(NC(=O)C(CCCCNC(C)=O)NC(C)=O)C(N)=O)cc1)C1CCc2c(O)cccc2C1` (stereo not given), for which the Ki was 4 nM in [1] and 9000 nM in experiment [5]. Further, the result in [3] was Active.

As for `CCCN(CCc1ccc(NC(=O)CCC(N)C(=O)NCCCCC(NC(=O)CCC(=O)NCCOCCOCCNC(=O)CCC(=O)NCCOCCOCCNC(=O)CCC(=O)NCCOCCOCCNC(=O)CCC(=O)NCCOCCOCCNC(=O)CCC(=O)NCCOCCOCCNC(=O)CCC(=O)NCCOCCOCCNC(=O)C(CCCCNC(=O)C(N)CCCCNC(=O)COc2ccc(-c3nc4c([nH]3)c(=O)n(CCC)c(=O)n4CCC)cc2)NC(C)=O)C(N)=O)cc1)C1CCc2c(O)cccc2C1` (stereo not given), the outcome in experiment [2], in [3] and in experiment [4] was Active.

With `CCCn1c(=O)c2[nH]c(-c3ccc(OCC(=O)NCCCCC(N)C(=O)NCCCCC(NC(C)=O)C(=O)NCCOCCOCCNC(=O)CCC(=O)NCCOCCOCCNC(=O)CCC(=O)NCCOCCOCCNC(=O)CCC(=O)NC(CCCCNC(C)=O)C(N)=O)cc3)nc2n(CCC)c1=O` (stereo not given), the outcome in experiment [8] and in [9] was Active. Besides, the inhibition constant (Ki) in experiment [6] was 364 nM.

In experiment [2], `CCCn1c(=O)c2[nH]c(-c3ccc(OCC(=O)NCCCCC(N)C(=O)NCCCCC(NC(C)=O)C(=O)NCCOCCOCCNC(=O)CCC(=O)NCCOCCOCCNC(=O)CCC(=O)NCCOCCOCCNC(=O)CCC(=O)NCCOCCOCCNC(=O)CCC(=O)NCCOCCOCCNC(=O)CCC(=O)NCCOCCOCCNC(=O)CCC(=O)NCCOCCOCCNC(=O)CCC(=O)NC(CCCCNC(C)=O)C(N)=O)cc3)nc2n(CCC)c1=O` (stereo not given) came in with an Activity of 17%.

`CCCN(CCc1ccc(NC(=O)CCC(N)C(=O)NCCCCC(NC(=O)CCC(=O)NCCOCCOCCNC(=O)CCC(=O)NCCOCCOCCNC(=O)CCC(=O)NCCOCCOCCNC(=O)CCC(=O)NCCOCCOCCNC(=O)C(CCCCNC(C)=O)NC(C)=O)C(N)=O)cc1)C1CCc2c(O)cccc2C1` (stereo not given): the outcome in experiment [3] was Active.

For the molecule `CCCN(CCc1ccc(NC(=O)CCC(N)C(=O)NCCCCC(NC(=O)CCC(=O)NCCOCCOCCNC(=O)CCC(=O)NCCOCCOCCNC(=O)CCC(=O)NCCOCCOCCNC(=O)CCC(=O)NCCOCCOCCNC(=O)CCC(=O)NCCOCCOCCNC(=O)C(CCCCNC(=O)C(N)CCCCNC(=O)COc2ccc(-c3nc4c([nH]3)c(=O)n(CCC)c(=O)n4CCC)cc2)NC(C)=O)C(N)=O)cc1)C1CCc2c(O)cccc2C1` (stereo not given), the outcome in experiment [2], in experiment [3] and in experiment [4] was Active.

For the origin of these results see ChEMBL document CHEMBL1153525, “Adenosine A2A receptor-antagonist/dopamine D2 receptor-agonist bivalent ligands as pharmacological tools to detect A2A-D2 receptor heteromers” (J Med Chem, 2009).
